Bioassay records deposited in PubChem BioAssay by Johns Hopkins Ion Channel Center.
Only some compounds are listed: those with a hit (about 2.3% of all), similar ones and a draw of the others.
TRPC6 inhibitor: blocks the mouse TRPC6 cation channel; Q61143; B-score at 10 µM; HEK293-TRPC6, membrane potential dye, ACh-evoked depolarization; stronger effect = lower value; AID 2553; 1.1% of 310,000 active;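 active = B-score under library mean minus 3 SD, initial fluorescence not abnormally high, positive integrated signal ratio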;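 also: B-score derived from integrated fluorescence ratio over the kinetic read; more negative B-score means stronger inhibition of depolarization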
TRPC4 PAM: allosteric potentiators of mouse TRPC4 channel; AID 2227; HEK293 TRPC4beta/mu-opioid, DAMGO EC20, Fluo-4 Ca2+ flux; stronger effect = higher value; 0.42% of 310,000 active; B-score at 10 µM; Q9QUQ5;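 active = B-score of calcium response area above 5 SD of library B-scores, with initial fluorescence ratio within 5 SD of library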
Target sequence (Q9QUQ5 whole entry, looked up): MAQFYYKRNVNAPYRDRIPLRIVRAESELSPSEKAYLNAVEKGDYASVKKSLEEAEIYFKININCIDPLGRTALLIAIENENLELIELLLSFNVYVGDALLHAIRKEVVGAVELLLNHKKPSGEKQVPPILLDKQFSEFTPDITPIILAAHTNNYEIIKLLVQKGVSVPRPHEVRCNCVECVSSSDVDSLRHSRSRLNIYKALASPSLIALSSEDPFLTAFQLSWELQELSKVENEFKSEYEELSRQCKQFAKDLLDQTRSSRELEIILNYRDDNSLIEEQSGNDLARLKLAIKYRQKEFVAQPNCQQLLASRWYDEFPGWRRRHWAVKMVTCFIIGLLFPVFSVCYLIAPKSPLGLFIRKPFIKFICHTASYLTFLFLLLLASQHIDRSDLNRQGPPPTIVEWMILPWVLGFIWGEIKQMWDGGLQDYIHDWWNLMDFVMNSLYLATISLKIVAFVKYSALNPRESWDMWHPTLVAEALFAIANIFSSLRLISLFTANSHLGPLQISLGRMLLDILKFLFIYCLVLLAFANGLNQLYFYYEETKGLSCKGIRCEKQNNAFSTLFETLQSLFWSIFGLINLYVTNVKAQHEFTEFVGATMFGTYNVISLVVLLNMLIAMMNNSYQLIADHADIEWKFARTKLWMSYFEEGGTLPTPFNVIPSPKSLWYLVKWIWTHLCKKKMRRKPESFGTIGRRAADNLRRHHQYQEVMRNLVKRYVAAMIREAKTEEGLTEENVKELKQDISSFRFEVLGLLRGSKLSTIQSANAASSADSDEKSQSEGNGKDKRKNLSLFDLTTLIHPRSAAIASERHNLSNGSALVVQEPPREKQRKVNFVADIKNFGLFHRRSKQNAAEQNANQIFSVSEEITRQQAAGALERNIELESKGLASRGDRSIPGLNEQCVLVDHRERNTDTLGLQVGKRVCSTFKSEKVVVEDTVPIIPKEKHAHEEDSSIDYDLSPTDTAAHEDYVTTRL
TRPC4 act: opens the mouse TRPC4 cation channel; B-score at 10 µM; 0.49% of 310,000 active; HEK293 TRPC4beta/mu-opioid, Fluo4 calcium fluorescence; stronger effect = higher value; Q9QUQ5; AID 2237;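 active = B-score above 5 SD of library B-scores, and initial fluorescence ratio not above library mean plus 5 SD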;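 also: positive B-score marks a calcium rise read as TRPC4 activation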
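Technique: kinetic Fluo4 calcium fluorescence; Test system: TRPC4beta and mu-opioid receptor HEK293 stable cells; Measure: B-scored integrated calcium fluorescence ratio; Benchmarks: low control buffer alone, high control maximal DAMGO; Schedule: 45 min room-temperature Fluo4 loading, 110 s read.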
TRPC6 activator: mouse TRPC6 channel activation; B-score at 10 µM; AID 2550; HEK293-TRPC6 membrane potential dye fluorescence; stronger effect = higher value; Q61143; 0.13% of 310,000 active;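 active = B-score of the integrated fluorescence ratio above library mean plus 3 SD, and starting fluorescence ratio within library mean plus 5 SD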;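 also: higher score means more depolarization so channel activation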
TRPC4 block: TRPC4 (mouse) channel inhibition. HEK293 TRPC4beta/mu-opioid, DAMGO-evoked Fluo4 calcium flux; stronger effect = lower value. B-score at 10 µM. AID 2247. 0.39% of 300,000 active;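 active = B-score over 3 SD under the library average, no early fluorescence shift, positive overall ratio signal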
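test system = HEK293 cells with stable TRPC4beta plus mu-opioid receptor expression | detection = Fluo4 Ca2+ flux fluorescence | read-out = integrated fluorescence ratio relative to baseline, converted to per-well B score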
Each line names hits and unclear results; the compound was inactive in the other large screens.

CCCS(=O)(=O)c1c(S(=O)(=O)CCC)c2cnccn2c1C(=O)c1ccc(Cl)cc1	TRPC4 PAM 12
COC(=O)c1ccccc1NC(=S)NC(=O)C1CCCCC1	TRPC4 PAM 16
COCCCNC(=O)c1nc2ccccc2c(=O)n1NC(=O)Nc1c(Cl)cccc1Cl	none
O=C(Nc1cccc(Cl)c1)c1ccc(-n2cncn2)c([N+](=O)[O-])c1	TRPC6 inhibitor -5.5
COc1ccc(S(=O)(=O)N2CCCCCC2)cc1C(=O)N(C)Cc1ccc(Cl)cc1Cl	TRPC4 PAM 26
S=C(NCCc1ccccn1)NC1CCCCC1	TRPC4 act 97
COc1ccccc1CN1CC(C(=O)NCc2nc3ccccc3n2C)CCC1=O (stereo not given)	none
CCNC(=O)COC(=O)C1CCN(S(=O)(=O)c2ccc3c(c2)OCCO3)CC1	none
CCOc1ccc(OCc2ccc(C(=O)N3CCCC3)o2)cc1	none
CCN(CCNC(=O)C1CCN(Cc2nc(-c3ccc(Cl)cc3)oc2C)CC1)c1ccccc1	TRPC6 inhibitor -6.6
Cc1ccc2[nH]c(C(=O)NCCN3CCCC3)cc2c1	TRPC4 act 56
COc1cccc(NC(=O)NC2CCCc3ccccc32)c1 (stereo not given)	none
CCN(CCCNC(=O)CCCOc1cc(=O)n(C)c2ccccc12)Cc1ccccc1	TRPC4 PAM 21
NCCNc1ccc([N+](=O)[O-])cc1	TRPC4 act 62
Cc1c(C(=O)N2CCCC2)oc2c1-c1nn(CC(=O)NCCCN3CCCCC3C)cc1CC2 (stereo not given)	none
Cc1cc(C)n2nc(CNS(=O)(=O)c3ccc(F)c(C)c3)nc2n1	none
CC(COc1ccccc1)N1CCC(CO)(Cc2ccccc2)CC1 (stereo not given)	TRPC4 block -9
CCOCCCn1c(=S)[nH]c2cc(C(=O)NCCCN(CC)CC)ccc2c1=O	TRPC4 PAM 24
COC(=O)c1ccc(CNC(=O)c2coc3ccccc3c2=O)cc1	none
COc1cc(-c2noc(C)c2-c2ccc3[nH]ccc3c2)cc(OC)c1OC	none
C/C(=N/NC(=O)c1cc2ccccc2cc1O)C1C(=O)c2ccccc2C1=O	none
CCn1cc(CN2CCC(n3nccc3NC(=O)CCOc3ccccc3)CC2)cn1	TRPC4 act 72
NCCNC(=O)c1c(NC(=O)c2ccccc2)sc2c1CCCC2	TRPC4 act 175
CCOc1cc(/C=C2\SC(=S)N(NS(=O)(=O)c3ccc(C)cc3)C2=O)ccc1O	none
Cc1ccc(S(=O)(=O)n2c(C)nc3cc(C)ccc32)cc1	none
COc1ccc(CCNC2CCC(c3ccccc3)CC2)cc1 (stereo not given)	TRPC4 act 104
Cc1c(Cl)cccc1NC(=S)N1CCCN(Cc2ccc(F)cc2)C1	TRPC4 act 44
Cc1ccc(S(=O)(=O)Nc2ccc(C(=O)N3CCCC3)cc2)cc1	none
COc1cccc(-c2c(C#N)c(N)nc3c2c(C)nn3-c2ccccc2)c1O	TRPC4 PAM 15
Cc1ccccc1CN1CCCC(C(=O)Nc2ccccc2Oc2cccnc2)C1 (stereo not given)	TRPC4 block -7
Cc1ccc(-c2nn(-c3ccccc3)cc2NC(=O)CCl)cc1	none
CCOc1ccc2c(c1)S/C(=C\c1cccs1)C(=O)N2	none
CCC(=O)NC(C)C(c1cccs1)N1CCN(c2ccccc2)CC1 (stereo not given)	TRPC4 act 119
CCCCn1c2ccccc2c2nnc(SCCN3CCCCC3)nc21	TRPC4 block -7
O=C(CN1CCN(Cc2ccc(Cl)cc2)C1=O)NCCCN1CCN(c2ccc(F)cc2)CC1	TRPC4 block -6
O=C(NCc1ccccc1)NC(=O)c1ccc(Cl)cc1	none
Cc1cccc(C)c1NC(=O)C1CCCN1C(=O)Nc1cccc(F)c1 (stereo not given)	none
CC1CCC(NC(=O)c2ccc3c(c2)S(=O)(=O)c2ccccc2C3=O)CC1 (stereo not given)	none
O=C(O)CCC1OC(=O)C(O)=C1c1ccccc1 (stereo not given)	none
OC(C#CCN1CCCCC1)c1ccccc1 (stereo not given)	none
CCN1/C(=C\c2ccc3cc(C)ccc3[n+]2CC)Sc2cc(C)c(C)cc21	TRPC4 PAM 29, TRPC4 act 131
CCC(C)NC(=S)Nc1ccc2nc(N3CCOCC3)cc(C)c2c1 (stereo not given)	none
O=C(CCC(=O)N1CCN(Cc2ccc(F)cc2)CC1)Nc1nnc(C(F)(F)F)s1	none
